Measured values as given in ChEMBL document CHEMBL3616436, “Synthesis, cytotoxicity and antimicrobial activity of thiourea derivatives incorporating 3-(trifluoromethyl)phenyl moiety” (Eur J Med Chem, 2015).
Calls of active or inactive are those of the source. No cut-off for these calls is given here.

Key:
[1] = Cytotoxicity against human MT4 cells; assay type: cell-based
[2] = tested on: Vesicular stomatitis virus; test: Antiviral activity against Vesicular stomatitis virus ATCC VR 1540 infected in African green monkey Vero 76 cells assessed as reduction of virus-plaque formation after 2 days by crystal violet staining; assay type: functional, organism-based; settings: ATCC VR 1540, Vero, 48 h
[3] = tested on: Human immunodeficiency virus 1; test: Antiviral activity against HIV1 3B infected in human MT4 cells assessed as protection against virus-induced cytopathogenicity by MTT assay; assay type: functional, organism-based; settings: Human immunodeficiency virus 1, 3B
[4] = Cytotoxicity against bovine MDBK cells assessed as cell viability after 48 to 96 hrs by MTT assay; assay type: cell-based, Bos taurus; settings: cattle
[5] = Antiviral activity against Bovine viral diarrhea virus 1-NADL ATCC VR-534 infected in MDBK cells assessed as protection against virus-induced cytopathogenicity after 3 to 4 days by MTT assay; assay type: functional, cell-based; settings: Bovine viral diarrhea virus isolates and strains, ATCC VR-534, MDBK
Outline: (§1)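 Cells seeded in 96-well plates (BHK 5x10^4, MDBK 3x10^4 cells/well), grown overnight to confluence, infected at m.o.i. 0.01 (BHK for Reo-1, MDBK for BVDV); serial compound dilutions in maintenance medium with 0.5% inactivated FBS added after 1 h; viability by MTT after 3–4 days at 37°C; EC50 for 50% protection by linear regression.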

[6] = Cytotoxicity against BHK cells assessed as cell viability after 48 to 96 hrs by MTT assay; assay type: cell-based, Mesocricetus auratus; settings: hamster
[7] = tested on: Yellow fever virus; test: Antiviral activity against Yellow fever virus 17D infected in BHK cells assessed as protection against virus-induced cytopathogenicity after 3 to 4 days by MTT assay; assay type: functional, cell-based
[8] = tested on: Mammalian orthoreovirus 1; test: Antiviral activity against Reovirus type-1 ATCC VR-214 infected in BHK cells assessed as protection against virus-induced cytopathogenicity after 3 to 4 days by MTT assay; assay type: functional, cell-based; settings: Mammalian orthoreovirus 1, ATCC VR-214, BHK; outline: as §1
[9] = Cytotoxicity against African green monkey Vero 76 cells assessed as cell viability after 48 to 96 hrs by crystal violet staining; assay type: cell-based; settings: chlorocebus sabaeus
[10] = tested on: Coxsackievirus B5; test: Antiviral activity against Human coxsackievirus B5 ATCC VR-29 infected in African green monkey Vero 76 cells assessed as reduction of virus-plaque formation after 3 days by crystal violet staining; assay type: functional, organism-based; settings: Enterovirus B, ATCC VR-29, Vero, 72 h
Outline: (§2)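 Plaque reduction: Vero-76 at 2x10^5 cells/well grown to confluent monolayers, infected 2 h at 50–100 PFU/well; after removing unadsorbed virus, overlay of D-MEM, 1% inactivated FBS, 0.75% methylcellulose with or without serial compound dilutions; 3 days at 37°C, fixed and stained with crystal violet in 50% ethanol, plaques counted; EC50 by linear regression.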

[11] = tested on: Poliovirus 1; test: Antiviral activity against Poliovirus type 1 ATCC VR-1562 infected in African green monkey Vero 76 cells assessed as reduction of virus-plaque formation after 2 days by crystal violet staining; assay type: functional, organism-based; settings: Enterovirus C, ATCC VR-1562, Vero, 48 h
[12] = tested on: Vaccinia virus; test: Antiviral activity against Human Vaccinia virus ATCC VR-1549 infected in African green monkey Vero 76 cells assessed as reduction of virus-plaque formation after 3 days by crystal violet staining; assay type: functional, organism-based; settings: Orthopoxvirus vaccinia, ATCC VR-1549, Vero, 72 h
[13] = tested on: Human alphaherpesvirus 1; test: Antiviral activity against Human herpesvirus 1 KOS ATCC VR-1493 infected in African green monkey Vero 76 cells assessed as reduction of virus-plaque formation after 3 days by crystal violet staining; assay type: functional, organism-based; settings: Human alphaherpesvirus 1, KOS ATCC VR1493, Vero, 72 h; outline: as §2
[14] = tested on: Escherichia coli; test: Antimicrobial activity against Escherichia coli ATCC 10538 after 18 hrs by twofold serial microdilution method; assay type: functional, organism-based
[15] = tested on: Escherichia coli; test: Antimicrobial activity against Escherichia coli ATCC 25922 after 18 hrs by twofold serial microdilution method; assay type: functional, organism-based
[16] = tested on: Escherichia coli; test: Antimicrobial activity against Escherichia coli NCTC 8196 after 18 hrs by twofold serial microdilution method; assay type: functional, organism-based
[17] = tested on: Pseudomonas aeruginosa; test: Antimicrobial activity against Pseudomonas aeruginosa ATCC 15442 after 18 hrs by twofold serial microdilution method; assay type: functional, organism-based
[18] = tested on: Pseudomonas aeruginosa; test: Antimicrobial activity against Pseudomonas aeruginosa NCTC 6749 after 18 hrs by twofold serial microdilution method; assay type: functional, organism-based
[19] = tested on: Pseudomonas aeruginosa; test: Antimicrobial activity against Pseudomonas aeruginosa ATCC 27863 after 18 hrs by twofold serial microdilution method; assay type: functional, organism-based
[20] = tested on: Bordetella bronchiseptica; test: Antimicrobial activity against Bordetella bronchiseptica ATCC 4617 after 18 hrs by twofold serial microdilution method; assay type: functional, organism-based
[21] = tested on: Candida albicans; test: Antimicrobial activity against Candida albicans ATCC 10231 after 24 hrs by twofold serial microdilution method; assay type: functional, organism-based
[22] = tested on: Candida albicans; test: Antimicrobial activity against Candida albicans ATCC 90028 after 24 hrs by twofold serial microdilution method; assay type: functional, organism-based
[23] = tested on: Candida parapsilosis; test: Antimicrobial activity against Candida parapsilosis ATCC 22019 after 24 hrs by twofold serial microdilution method; assay type: functional, organism-based

CC[C@H]1CC[C@H](c2ccc(NC(=S)Nc3cccc(C(F)(F)F)c3)cc2)CC1
CC50 [1]: 39 µM | EC50 [2]: > 10 µM | EC50 [3]: > 39 µM | CC50 [4]: 9 µM | EC50 [5]: > 9 µM | CC50 [6]: 10 µM | EC50 [7]: > 10 µM | EC50 [8]: > 10 µM | CC50 [9]: 10 µM | EC50 [10]: > 10 µM | EC50 [11]: > 10 µM | EC50 [12]: > 10 µM | EC50 [13]: > 10 µM | Activity [14]: inactive | Activity [15]: inactive | Activity [16]: inactive | Activity [17]: inactive | Activity [18]: inactive | Activity [19]: inactive | Activity [20]: inactive | Activity [21]: inactive | Activity [22]: inactive | Activity [23]: inactive
